For data set [1], the target named is T1, Cannabinoid receptor 1 (Homo sapiens, UniProt P21554). It is filed as functional, cell-based, CHO-K1.
The nature of data set [2]: Octanol-water partition coefficient, log D of the compound. Type of data set: physicochemical.
Data set [3] concerns the target T1, Cannabinoid receptor 1. In words: Inverse agonist activity at human recombinant CB1 receptor expressed in CHO-K1 cells assessed as stimulation of GTPgammaS binding. Type of data set: functional, cell-based. The method in brief:
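Membranes came from CHO-K1 cells stably transfected with recombinant human CB1. Efficacy above 100% was taken as inverse agonist activity. IC50 values are the mean of at least two determinations.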
For orientation: Binding of GTPγS marks nucleotide exchange on a G protein.

T1 sequence (P21554 whole entry): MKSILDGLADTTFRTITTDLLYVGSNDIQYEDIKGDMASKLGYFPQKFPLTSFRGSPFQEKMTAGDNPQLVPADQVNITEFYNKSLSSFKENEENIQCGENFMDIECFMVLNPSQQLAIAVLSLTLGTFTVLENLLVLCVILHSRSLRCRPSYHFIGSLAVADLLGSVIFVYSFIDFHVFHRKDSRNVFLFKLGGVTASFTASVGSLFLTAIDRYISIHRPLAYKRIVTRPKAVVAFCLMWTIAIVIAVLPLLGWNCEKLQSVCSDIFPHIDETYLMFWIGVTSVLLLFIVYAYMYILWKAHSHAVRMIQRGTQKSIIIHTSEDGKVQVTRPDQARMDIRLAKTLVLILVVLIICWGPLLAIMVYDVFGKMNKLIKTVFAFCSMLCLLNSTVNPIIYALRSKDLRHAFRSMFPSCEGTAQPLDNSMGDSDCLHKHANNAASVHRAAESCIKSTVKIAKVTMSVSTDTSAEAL

What is called IC50 is the point on the concentration scale where inhibition reaches its midpoint. Compound `Cc1cc(CNC(=O)c2nn(-c3ccccc3Cl)c(-c3ccc(Cl)cc3)c2CC#N)no1` showed an IC50 against Cannabinoid receptor 1 [1] of 15 nM.
Broadly, the logD is lipophilicity at a set pH, counting ionised and neutral species. The compound `N#CCc1c(C(=O)NCc2ccc(Cl)cc2)nn(-c2ccccc2Cl)c1-c1ccc(Cl)cc1` came in with a logD in data set [2] of 4.4. The same compound displayed an IC50 on Cannabinoid receptor 1 [1] of 1.2 nM.
On Cannabinoid receptor 1 [1], `N#CCc1c(C(=O)NC2CCCCCC2)nn(-c2ccccc2Cl)c1-c1ccc(Cl)cc1` came in with an IC50 of 0.49 nM.
`N#CCc1c(C(=O)NCc2ccc(C#N)cc2)nn(-c2ccccc2Cl)c1-c1ccc(Cl)cc1`: the logD in data set [2] turned out to be 3.8. The IC50 against Cannabinoid receptor 1 [1] is 4.2 nM.
Turning to `N#CCc1c(C(=O)NC(Cc2ccccc2)C(=O)O)nn(-c2ccccc2Cl)c1-c1ccc(Cl)cc1` (stereo not drawn), the IC50 against Cannabinoid receptor 1 [1] turned out to be 4450 nM.
In turn, `N#CCc1c(C(=O)N2CC[C@@H](OCc3ccc(F)cc3)C2)nn(-c2ccccc2Cl)c1-c1ccc(Cl)cc1` returned an IC50 against Cannabinoid receptor 1 [1] of 20 nM.
Same read-out and setting: then `N#CCc1c(C(=O)N2CCc3ccccc3C2)nn(-c2ccccc2Cl)c1-c1ccc(Cl)cc1`, with 5.7 nM.
Consider `N#CCc1c(C(=O)Nc2cccnc2)nn(-c2ccccc2Cl)c1-c1ccc(Cl)cc1`, for which the log distribution coefficient (logD) in data set [2] is 3.3. This compound came in with an IC50 against Cannabinoid receptor 1 [1] of 57 nM.
With `CS(=O)(=O)N1CCC(NC(=O)c2nn(-c3ccccc3Cl)c(-c3ccc(Cl)cc3)c2CC#N)CC1`, 31 nM corresponded to half-maximal inhibition against Cannabinoid receptor 1 [1] (IC50).
Turning to `N#CCc1c(C(=O)N2CCC(c3ccccc3C(=O)O)CC2)nn(-c2ccccc2Cl)c1-c1ccc(Cl)cc1`, the IC50 against Cannabinoid receptor 1 [1] came to 2810 nM.
In data set [2], `N#CCc1c(C(=O)Nc2cccnc2Cl)nn(-c2ccccc2Cl)c1-c1ccc(Cl)cc1` registered a log distribution coefficient (logD) of 4.4. Further, 18 nM corresponded to half-maximal inhibition against Cannabinoid receptor 1 [1] (IC50).
In turn, `N#CCc1c(C(=O)N2CCC(O)(c3ccc(F)cc3)CC2)nn(-c2ccccc2Cl)c1-c1ccc(Cl)cc1` yielded an IC50 on Cannabinoid receptor 1 [1] of 3 nM.
In data set [2], `N#CCc1c(C(=O)NCc2ccc(Br)cc2F)nn(-c2ccccc2Cl)c1-c1ccc(Cl)cc1` came in with a logD of 4.5. Further, 0.51 nM corresponded to half-maximal inhibition against Cannabinoid receptor 1 [1] (IC50).
`CC(=O)C1CCN(C(=O)c2nn(-c3ccccc3Cl)c(-c3ccc(Cl)cc3)c2CC#N)CC1` yielded an IC50 against Cannabinoid receptor 1 [1] of 199 nM.
In turn, `CN(Cc1ccc(F)cc1)C(=O)c1nn(-c2ccccc2Cl)c(-c2ccc(Cl)cc2)c1CC#N` gave a logD in data set [2] of 4.2. The 50% inhibitory concentration (IC50) at Cannabinoid receptor 1 [1] was found to be 5.6 nM.
In turn, `N#CCc1c(C(=O)N2Cc3ccc(F)cc3C2)nn(-c2ccccc2Cl)c1-c1ccc(Cl)cc1` gave an IC50 against Cannabinoid receptor 1 [1] of 5.7 nM.
`CCC(CC)NC(=O)c1nn(-c2ccccc2Cl)c(-c2ccc(Cl)cc2)c1CC#N` showed an IC50 on Cannabinoid receptor 1 [1] of 5.8 nM.
Turning to `N#CCc1c(C(=O)Nc2cnc3ccccc3c2)nn(-c2ccccc2Cl)c1-c1ccc(Cl)cc1`, the logD in data set [2] was determined as 4. At Cannabinoid receptor 1 [1], this compound returned an IC50 of 19 nM.
As for `N#CCc1c(C(=O)NCc2ccc(Br)cc2)nn(-c2ccccc2Cl)c1-c1ccc(Cl)cc1`, the logD in data set [2] was 4.4. For the same compound, the IC50 was 1.2 nM at Cannabinoid receptor 1 [3] and 5.8 nM on Cannabinoid receptor 1 [1].
For the compound `N#CCc1c(C(=O)N2CCC(c3ccc(F)cc3)CC2)nn(-c2ccccc2Cl)c1-c1ccc(Cl)cc1`, at Cannabinoid receptor 1 [1], half-maximal inhibition (IC50) required 1 nM.
With `COC(=O)C(NC(=O)c1nn(-c2ccccc2Cl)c(-c2ccc(Cl)cc2)c1CC#N)C(C)C` (stereo not drawn), at Cannabinoid receptor 1 [1], the IC50 came out at 7.3 nM.
The compound `N#CCc1c(C(=O)Nc2ccc(C(F)(F)F)nc2)nn(-c2ccccc2Cl)c1-c1ccc(Cl)cc1` registered an IC50 against Cannabinoid receptor 1 [1] of 14 nM.
The compound `N#CCc1c(C(=O)N2CCCC2c2ccc(F)cc2)nn(-c2ccccc2Cl)c1-c1ccc(Cl)cc1` (stereo not drawn) had an IC50 at Cannabinoid receptor 1 [1] of 27 nM.
Consider `CC(C)C(NC(=O)c1nn(-c2ccccc2Cl)c(-c2ccc(Cl)cc2)c1CC#N)C(=O)O` (stereo not drawn), for which the IC50 at Cannabinoid receptor 1 [1] is 6250 nM.
Turning to `N#CCc1c(C(=O)NN2CCOCC2)nn(-c2ccccc2Cl)c1-c1ccc(Cl)cc1`, the IC50 against Cannabinoid receptor 1 [1] came to 71 nM.
`N#CCc1c(C(=O)N2CCN(c3ccccc3)CC2)nn(-c2ccccc2Cl)c1-c1ccc(Cl)cc1` gave a 50% inhibitory concentration (IC50) at Cannabinoid receptor 1 [1] of 13 nM.
Compound `N#CCc1c(C(=O)NCCN2CCCCC2)nn(-c2ccccc2Cl)c1-c1ccc(Cl)cc1` yielded a logD in data set [2] of 2.9. In addition, on Cannabinoid receptor 1 [1], the IC50 turned out to be 1110 nM.
Regarding `N#CCc1c(C(=O)N2CCCCC2c2ccc(F)cc2)nn(-c2ccccc2Cl)c1-c1ccc(Cl)cc1` (stereo not drawn), the IC50 against Cannabinoid receptor 1 [1] came out at 23 nM.
`N#CCc1c(C(=O)N2CCC(O)(Cc3ccccc3)CC2)nn(-c2ccccc2Cl)c1-c1ccc(Cl)cc1` came in with an IC50 on Cannabinoid receptor 1 [1] of 3.4 nM.
Turning to `N#CCc1c(C(=O)NCc2ccccc2F)nn(-c2ccccc2Cl)c1-c1ccc(Cl)cc1`, the pH-dependent lipophilicity (logD) in data set [2] turned out to be 4.1. Further, the IC50 on Cannabinoid receptor 1 [1] worked out at 4.1 nM.
On Cannabinoid receptor 1 [1], `N#CCc1c(C(=O)NCCc2ccccc2)nn(-c2ccccc2Cl)c1-c1ccc(Cl)cc1` came in with an IC50 of 16 nM.
`N#CCc1c(C(=O)NC2CCCCC2)nn(-c2ccccc2Cl)c1-c1ccc(Cl)cc1`: the pH-dependent lipophilicity (logD) in data set [2] stood at 3.5. This compound gave an IC50 against Cannabinoid receptor 1 [1] of 1.9 nM.
`N#CCc1c(C(=O)NN2CCCCC2)nn(-c2ccccc2Cl)c1-c1ccc(Cl)cc1` had a logD in data set [2] of 3.6. At Cannabinoid receptor 1 [1], this compound displayed an IC50 of 7.5 nM.
Regarding `CS(=O)(=O)C1CCN(C(=O)c2nn(-c3ccccc3Cl)c(-c3ccc(Cl)cc3)c2CC#N)CC1`, half-maximal inhibition on Cannabinoid receptor 1 [1] (IC50) required 17 nM.
On the same count and under the same terms, then `N#CCc1c(C(=O)NN2CCCCCC2)nn(-c2ccccc2Cl)c1-c1ccc(Cl)cc1`, with 0.52 nM.
As to `N#CCc1c(C(=O)NCc2ccc(Cl)cc2Cl)nn(-c2ccccc2Cl)c1-c1ccc(Cl)cc1`, the logD in data set [2] was determined as 4.6. For the same compound, the IC50 on Cannabinoid receptor 1 [1] is 1.6 nM.
As to `N#CCc1c(C(=O)N2CCc3ccc(C(F)(F)F)cc3C2)nn(-c2ccccc2Cl)c1-c1ccc(Cl)cc1`, the IC50 against Cannabinoid receptor 1 [1] came out at 2.1 nM.
In data set [2], `N#CCc1ccc(NC(=O)c2nn(-c3ccccc3Cl)c(-c3ccc(Cl)cc3)c2CC#N)cc1` yielded a logD of 3.8. Moreover, 55 nM corresponded to half-maximal inhibition against Cannabinoid receptor 1 [1] (IC50).
`N#CCc1c(C(=O)N2Cc3ccc(Br)cc3C2)nn(-c2ccccc2Cl)c1-c1ccc(Cl)cc1` had an IC50 against Cannabinoid receptor 1 [1] of 0.22 nM.
For the compound `N#CCc1c(C(=O)Nc2ccc(F)cc2)nn(-c2ccccc2Cl)c1-c1ccc(Cl)cc1`, the logD in data set [2] came out at 4.2. On Cannabinoid receptor 1 [1], this compound registered an IC50 of 11 nM.
`N#CCc1c(C(=O)NCc2ccc(F)cc2)nn(-c2ccccc2Cl)c1-c1ccc(Cl)cc1` came in with a logD in data set [2] of 4.1. For the same compound, the IC50 on Cannabinoid receptor 1 [1] was 2.1 nM.
Compound `COC(=O)C(Cc1ccccc1)NC(=O)c1nn(-c2ccccc2Cl)c(-c2ccc(Cl)cc2)c1CC#N` (stereo not drawn) returned an IC50 against Cannabinoid receptor 1 [1] of 1.2 nM.
`N#CCc1c(C(=O)NCc2ccc(F)c(Br)c2)nn(-c2ccccc2Cl)c1-c1ccc(Cl)cc1` had a logD in data set [2] of 4.4. Further, the IC50 on Cannabinoid receptor 1 [1] is 0.7 nM.
In turn, `N#CCc1c(C(=O)NC2CCc3ccccc32)nn(-c2ccccc2Cl)c1-c1ccc(Cl)cc1` (stereo not drawn) gave a concentration for half-maximal inhibition (IC50) on Cannabinoid receptor 1 [1] of 0.41 nM.
Take `N#CCc1c(C(=O)N[C@H]2c3ccccc3C[C@H]2O)nn(-c2ccccc2Cl)c1-c1ccc(Cl)cc1` (single isomer, unassigned): at Cannabinoid receptor 1 [1], half-maximal inhibition (IC50) was put at 1.7 nM.
On the same count and under the same terms, the same measure for `COC(=O)c1ccccc1C1CCN(C(=O)c2nn(-c3ccccc3Cl)c(-c3ccc(Cl)cc3)c2CC#N)CC1`: 2.2 nM; for `N#CCc1c(C(=O)N2CCN(c3ncccn3)CC2)nn(-c2ccccc2Cl)c1-c1ccc(Cl)cc1`: 3.8 nM; for `N#CCc1c(C(=O)N[C@@H]2c3ccccc3C[C@@H]2O)nn(-c2ccccc2Cl)c1-c1ccc(Cl)cc1` (single isomer, unassigned): 7.8 nM.
For the compound `N#CCc1c(C(=O)NCc2c(Cl)cccc2Cl)nn(-c2ccccc2Cl)c1-c1ccc(Cl)cc1`, the logD in data set [2] turned out to be 4.6. Half-maximal inhibition on Cannabinoid receptor 1 [1] (IC50) was put at 7 nM.
With `N#CCc1c(C(=O)N2CCC(c3ccc(F)cc3)C2)nn(-c2ccccc2Cl)c1-c1ccc(Cl)cc1` (stereo not drawn), it took 9.2 nM to reach half-maximal inhibition on Cannabinoid receptor 1 [1] (IC50).
With `C[C@H]1CC[C@H](NC(=O)c2nn(-c3ccccc3Cl)c(-c3ccc(Cl)cc3)c2CC#N)CC1`, the IC50 at Cannabinoid receptor 1 [1] was determined as 1.6 nM.
`N#CCc1c(C(=O)NCc2cccc(Cl)c2)nn(-c2ccccc2Cl)c1-c1ccc(Cl)cc1` displayed a pH-dependent lipophilicity (logD) in data set [2] of 4.4. This compound also came in with a 50% inhibitory concentration (IC50) on Cannabinoid receptor 1 [1] of 2.6 nM.
Consider `N#CCc1c(C(=O)N[C@@H]2C[C@H]3CC[C@@H]2C3)nn(-c2ccccc2Cl)c1-c1ccc(Cl)cc1`, for which the IC50 on Cannabinoid receptor 1 [1] was determined as 2.2 nM.

(Values after ChEMBL document CHEMBL1153177, “Exploring SAR features in diverse library of 4-cyanomethyl-pyrazole-3-carboxamides suitable for further elaborations as CB1 antagonists” (Bioorg Med Chem Lett, 2010).)
